Data on three compounds can be found in ChEMBL document CHEMBL4371031, “In Vitro Antiviral Activity of New Oxazoline Derivatives as Potent Poliovirus Inhibitors” (J Med Chem, 2019).

Format in all cases: functional, organism-based
The test system of experiment [1] is Poliovirus 2. Put plainly: Antiviral activity against Poliovirus Sabin 2 infected in human HeLa cells assessed as reduction in virus-induced cytopathic effect at 1 uM treated 6 hrs post infection and measured after 12 hrs by luminescence based assay. The procedure, abridged: (§1)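 HeLa monolayers were infected with Sabin 2 at 100 CCID50 for 1 h at 37°C, then washed 3x. Drug was added at 0, 1, 2, 4, 6 or 8 h post-infection and left in place. At 12 h, virus was freeze-thawed 3x and titrated in 0.5 log10 dilutions (16 replicates) on HeLa cells for 5 days. CPE was read by ATP luminescence, titre calculated as CCID50 (Kärber); mean of three independent experiments.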
For orientation: Damage to the host cells serves as the signal in cytopathic effect assays.

Experiment [2] deals with Poliovirus 2. Put plainly: Antiviral activity against Human poliovirus 2 10234 infected in human HeLa cells assessed as reduction in virus-induced cytopathic effect after 72 hrs by crystal violet staining-based assay. Particulars: Enterovirus C, 10234, HeLa. The gist of the method: (§2)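 HeLa cells grown in MEM-10% FBS, seeded at 2x10^5 cells/mL in MEM-2% FBS and preincubated 24 h at 37°C, 5% CO2. Compound and virus were cross-titrated […] compound in 0.5 log10 steps (7-point curves), with duplicate wells and three replicate tests per virus. After 72 h at 37°C, cells were crystal violet stained and read at 590 nm. EC50 came from a four-parameter fit; if all virus dilutions gave >80% monolayer destruction, the value was […].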

Experiment [3] has as its system Poliovirus 2. Put plainly: Antiviral activity against Human poliovirus 2 Sabin 2 infected in human HeLa cells assessed as reduction in virus-induced cytopathic effect after 72 hrs by crystal violet staining-based assay. Particulars: Enterovirus C, Sabin 2, HeLa. The procedure, abridged: as §2
For experiment [4], the system named is Poliovirus 1. Put plainly: Antiviral activity against Human poliovirus 1 10224 infected in human HeLa cells assessed as reduction in virus-induced cytopathic effect after 72 hrs by crystal violet staining-based assay. Particulars: Enterovirus C, 10224, HeLa. The procedure, abridged: as §2
For experiment [5], the system named is Poliovirus 1. Nature of the experiment: Antiviral activity against Human poliovirus 1 10689 infected in human HeLa cells assessed as reduction in virus-induced cytopathic effect after 72 hrs by crystal violet staining-based assay. Particulars: Enterovirus C, 10689, HeLa. The procedure, abridged: as §2
Experiment [6] deals with Poliovirus 2. Put plainly: Antiviral activity against Human poliovirus 2 10221 infected in human HeLa cells assessed as reduction in virus-induced cytopathic effect after 72 hrs by crystal violet staining-based assay. Particulars: Enterovirus C, 10221, HeLa. The procedure, abridged: as §2
For experiment [7], the system named is Poliovirus 2. Nature of the experiment: Antiviral activity against Human poliovirus 2 MEF-1 infected in human HeLa cells assessed as reduction in virus-induced cytopathic effect after 72 hrs by crystal violet staining-based assay. Particulars: Enterovirus C, MEF-1, HeLa. The procedure, abridged: as §2
For experiment [8], the system named is Poliovirus 1. Put plainly: Antiviral activity against Human poliovirus 1 10222 infected in human HeLa cells assessed as reduction in virus-induced cytopathic effect after 72 hrs by crystal violet staining-based assay. As to conditions: Enterovirus C, 10222, HeLa. The gist of the method:
as §2

The test system of experiment [9] is Poliovirus 3. Put plainly: Antiviral activity against Poliovirus Sabin 3 infected in human HeLa cells assessed as reduction in virus-induced cytopathic effect after 72 hrs by crystal violet staining-based assay. Particulars: Enterovirus C. The procedure, abridged:
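HeLa cells grown in MEM-10% FBS, seeded at 2x10^5 cells/mL in MEM-2% FBS and held 24 h at 37°C, 5% CO2. Compound and virus were cross-titrated together on the cells starting at 10 µM compound, in 0.5 log10 steps, duplicate wells, three replicate tests per virus. Incubated 72 h at 37°C, stained with crystal violet, A590 read. EC50 from four-parameter fit.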

Experiment [10] concerns Poliovirus 1. Nature of the experiment: Antiviral activity against Human poliovirus 1 10239 infected in human HeLa cells assessed as reduction in virus-induced cytopathic effect after 72 hrs by crystal violet staining-based assay. As to conditions: Enterovirus C, 10239, HeLa. The procedure, abridged: as §2
For experiment [11], the system named is Poliovirus 2. Put plainly: Antiviral activity against Poliovirus Sabin 2 infected in human HeLa cells assessed as reduction in virus-induced cytopathic effect at 1 uM treated 1 hr post infection and measured after 12 hrs by luminescence based assay. The gist of the method: as §1
The subject of experiment [12] is Poliovirus 2. Nature of the experiment: Antiviral activity against Human poliovirus 2 10228 infected in human HeLa cells assessed as reduction in virus-induced cytopathic effect after 72 hrs by crystal violet staining-based assay. As to conditions: Enterovirus C, 10228, HeLa. The procedure, abridged:
as §2

Experiment [13] concerns Poliovirus 1. Nature of the experiment: Antiviral activity against Human poliovirus 1 10237 infected in human HeLa cells assessed as reduction in virus-induced cytopathic effect after 72 hrs by crystal violet staining-based assay. As to conditions: Enterovirus C, 10237, HeLa. The procedure, abridged:
as §2

For experiment [14], the system named is Poliovirus 2. Nature of the experiment: Antiviral activity against Human poliovirus 2 10230 infected in human HeLa cells assessed as reduction in virus-induced cytopathic effect after 72 hrs by crystal violet staining-based assay. As to conditions: Enterovirus C, 10230, HeLa. The gist of the method:
as §2

Experiment [15] deals with Poliovirus 3. Put plainly: Antiviral activity against Human poliovirus 3 10805 infected in human HeLa cells assessed as reduction in virus-induced cytopathic effect after 72 hrs by crystal violet staining-based assay. Particulars: Enterovirus C, 10805, HeLa. The gist of the method:
as §2

Experiment [16] deals with Poliovirus 1. Put plainly: Antiviral activity against Human poliovirus 1 10695 infected in human HeLa cells assessed as reduction in virus-induced cytopathic effect after 72 hrs by crystal violet staining-based assay. As to conditions: Enterovirus C, 10695, HeLa. The procedure, abridged: as §2
For experiment [17], the system named is Poliovirus 3. Put plainly: Antiviral activity against Human poliovirus 3 Leon infected in human HeLa cells assessed as reduction in virus-induced cytopathic effect after 72 hrs by crystal violet staining-based assay. Particulars: Enterovirus C. The procedure, abridged:
as §2

In experiment [18] the test system is Poliovirus 1. Put plainly: Antiviral activity against Human poliovirus 1 10692 infected in human HeLa cells assessed as reduction in virus-induced cytopathic effect after 72 hrs by crystal violet staining-based assay. Particulars: Enterovirus C, 10692, HeLa. The gist of the method:
as §2

Experiment [19] has as its system Poliovirus 1. Nature of the experiment: Antiviral activity against Human poliovirus 1 10688 infected in human HeLa cells assessed as reduction in virus-induced cytopathic effect after 72 hrs by crystal violet staining-based assay. As to conditions: Enterovirus C, 10688, HeLa. The procedure, abridged: as §2
In experiment [20] the test system is Poliovirus 2. Put plainly: Antiviral activity against Human poliovirus 2 10233 infected in human HeLa cells assessed as reduction in virus-induced cytopathic effect after 72 hrs by crystal violet staining-based assay. Particulars: Enterovirus C, 10233, HeLa. The gist of the method:
as §2

In experiment [21] the test system is Poliovirus 1. Put plainly: Antiviral activity against Human poliovirus 1 10236 infected in human HeLa cells assessed as reduction in virus-induced cytopathic effect after 72 hrs by crystal violet staining-based assay. Particulars: Enterovirus C, 10236, HeLa. The procedure, abridged: as §2
Experiment [22] relates to Poliovirus 1. Put plainly: Antiviral activity against Human poliovirus 1 Sabin 1 infected in human HeLa cells assessed as reduction in virus-induced cytopathic effect after 72 hrs by crystal violet staining-based assay. As to conditions: Enterovirus C, Sabin 1, HeLa. The gist of the method: as §2
Experiment [23] has as its system Poliovirus 1. Put plainly: Antiviral activity against Human poliovirus 1 10241 infected in human HeLa cells assessed as reduction in virus-induced cytopathic effect after 72 hrs by crystal violet staining-based assay. As to conditions: Enterovirus C, 10241, HeLa. The procedure, abridged: as §2
Experiment [24] relates to Poliovirus 2. Put plainly: Antiviral activity against Poliovirus Sabin 2 infected in human HeLa cells assessed as reduction in virus-induced cytopathic effect at 1 uM treated 0 to 8 hrs post infection and measured after 12 hrs by luminescence based assay. The gist of the method: as §1

The source made the active and inactive calls. No cut-off for these calls is given here.

As to `Cc1ccc(C(=O)CCCCOc2ccc(C3=NCCO3)cc2)s1`, the result in the experiment with Poliovirus 2 [1] and with Poliovirus 2 [11] was inactive. In addition, the EC50 in the experiment on Poliovirus 2 [2] was 30 nM; with Poliovirus 2 [3], 30 nM; in the experiment with Poliovirus 1 [4], more than 100000 nM; with Poliovirus 1 [5], 60 nM; with Poliovirus 2 [6] it was 20 nM; with Poliovirus 2 [7], more than 100000 nM. The EC50 in the experiment with Poliovirus 1 [8] amounted to 7890 nM; in the experiment on Poliovirus 3 [9], 367 nM; in the experiment on Poliovirus 1 [10], 940 nM; in the experiment on Poliovirus 2 [12], 10100 nM; in the experiment on Poliovirus 1 [13] it was 5750 nM; in the experiment with Poliovirus 2 [14], 100 nM. The concentration for a half-maximal effect (EC50) is 270 nM in the experiment on Poliovirus 3 [15]; 8410 nM in the experiment with Poliovirus 1 [16]; 170 nM in the experiment with Poliovirus 3 [17]; more than 100000 nM with Poliovirus 1 [18]; 40 nM with Poliovirus 1 [19]; 450 nM with Poliovirus 2 [20]. In addition, the EC50 in the experiment with Poliovirus 1 [21] was 2720 nM; with Poliovirus 1 [22], 12500 nM; with Poliovirus 1 [23] it was 3170 nM.
As to `Cc1ccc(C(=O)CCC/C=C/c2ccc(C3=NCCO3)cc2)s1`, the EC50 is 20 nM with Poliovirus 2 [2]; 30 nM in the experiment with Poliovirus 2 [3]; 1110 nM in the experiment with Poliovirus 1 [4]; 34 nM in the experiment on Poliovirus 1 [5]; 20 nM with Poliovirus 2 [6]; 30 nM in the experiment with Poliovirus 2 [7]. In addition, the EC50 in the experiment with Poliovirus 1 [8] was 1130 nM; in the experiment on Poliovirus 3 [9] it was 53 nM; with Poliovirus 1 [10], 220 nM; with Poliovirus 2 [12] it was 500 nM; in the experiment with Poliovirus 1 [13] it was 280 nM; in the experiment on Poliovirus 2 [14], 30 nM. The half-maximal effective concentration (EC50) with Poliovirus 3 [15] is 30 nM; in the experiment on Poliovirus 1 [16], 580 nM; with Poliovirus 3 [17], 950 nM; with Poliovirus 1 [18] it was 780 nM; in the experiment with Poliovirus 1 [19], 40 nM; with Poliovirus 2 [20], 190 nM. The EC50 in the experiment on Poliovirus 1 [21] came out at 720 nM; with Poliovirus 1 [22], 340 nM; with Poliovirus 1 [23], 370 nM. Besides, in the experiment on Poliovirus 2 [24], the outcome was Active.
Take `Cc1ccc(C(=O)CCCCSc2ccc(C3=NCCO3)cc2)s1`: the outcome in the experiment on Poliovirus 2 [1] was Active. Moreover, the EC50 in the experiment with Poliovirus 2 [2] was 2470 nM; in the experiment on Poliovirus 2 [3], 160 nM; with Poliovirus 1 [4], more than 10000 nM; in the experiment on Poliovirus 1 [5], 2030 nM; with Poliovirus 2 [6], 2370 nM; in the experiment on Poliovirus 2 [7], 1260 nM. Besides, the EC50 in the experiment on Poliovirus 1 [8] was 4900 nM; in the experiment on Poliovirus 3 [9], 330 nM; with Poliovirus 1 [10], 5630 nM; in the experiment with Poliovirus 2 [12] it was 9100 nM; in the experiment on Poliovirus 1 [13] it was 6470 nM; in the experiment on Poliovirus 2 [14], 5330 nM. Also, the EC50 with Poliovirus 3 [15] was 1500 nM; in the experiment on Poliovirus 1 [16], 7430 nM; in the experiment on Poliovirus 3 [17] it was 1110 nM; in the experiment with Poliovirus 1 [18], more than 10000 nM; with Poliovirus 1 [19] it was 2800 nM; with Poliovirus 2 [20] it was 8470 nM. Further, the EC50 with Poliovirus 1 [21] stood at 720 nM; in the experiment on Poliovirus 1 [22], 700 nM; in the experiment with Poliovirus 1 [23], 8070 nM. The result with Poliovirus 2 [11] was inactive.

In general, EC50 refers to the midpoint of the concentration-response curve.
